Experimental data from ChEMBL document CHEMBL5113430, “Evaluation of chromane derivatives: Promising privileged scaffolds for lead discovery within Alzheimer's disease” (Bioorg Med Chem, 2022).
The source made the active and inactive calls. The calls are words filed in the database; no cut-off is given here.

Legend:
[1] = biological target: T1, Amine oxidase [flavin-containing] B (Homo sapiens, UniProt P27338); experiment: Inhibition of recombinant MAO-B (unknown origin) expressed in baculovirus infected BTI cells assessed as reduction in 4-hydroxyquinoline level using kynuramine as a substrate at 1 uM incubated for 20 mins by discontinuous fluorimetric assay relative to control; details: read-out: INH
T1 sequence (P27338 whole entry): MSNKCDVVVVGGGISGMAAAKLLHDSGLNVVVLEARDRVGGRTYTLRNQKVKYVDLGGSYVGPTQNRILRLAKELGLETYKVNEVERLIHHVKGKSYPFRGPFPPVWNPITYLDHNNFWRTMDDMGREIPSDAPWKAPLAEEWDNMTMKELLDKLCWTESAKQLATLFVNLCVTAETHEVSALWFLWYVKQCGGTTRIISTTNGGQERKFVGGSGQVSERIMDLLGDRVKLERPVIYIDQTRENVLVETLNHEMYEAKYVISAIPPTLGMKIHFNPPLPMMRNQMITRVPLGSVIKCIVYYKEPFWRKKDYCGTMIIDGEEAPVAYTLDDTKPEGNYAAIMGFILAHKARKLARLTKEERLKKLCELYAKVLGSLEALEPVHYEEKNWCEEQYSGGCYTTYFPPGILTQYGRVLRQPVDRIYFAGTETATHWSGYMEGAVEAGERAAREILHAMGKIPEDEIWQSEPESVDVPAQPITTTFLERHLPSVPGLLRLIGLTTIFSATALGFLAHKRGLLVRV

[2] = biological target: T2, Amine oxidase [flavin-containing] A (Homo sapiens, UniProt P21397); experiment: Inhibition of recombinant MAO-A (unknown origin) expressed in baculovirus infected BTI cells assessed as reduction in 4-hydroxyquinoline level using kynuramine as a substrate at 1 uM incubated for 20 mins by discontinuous fluorimetric assay relative to control
T2 sequence (P21397 whole entry): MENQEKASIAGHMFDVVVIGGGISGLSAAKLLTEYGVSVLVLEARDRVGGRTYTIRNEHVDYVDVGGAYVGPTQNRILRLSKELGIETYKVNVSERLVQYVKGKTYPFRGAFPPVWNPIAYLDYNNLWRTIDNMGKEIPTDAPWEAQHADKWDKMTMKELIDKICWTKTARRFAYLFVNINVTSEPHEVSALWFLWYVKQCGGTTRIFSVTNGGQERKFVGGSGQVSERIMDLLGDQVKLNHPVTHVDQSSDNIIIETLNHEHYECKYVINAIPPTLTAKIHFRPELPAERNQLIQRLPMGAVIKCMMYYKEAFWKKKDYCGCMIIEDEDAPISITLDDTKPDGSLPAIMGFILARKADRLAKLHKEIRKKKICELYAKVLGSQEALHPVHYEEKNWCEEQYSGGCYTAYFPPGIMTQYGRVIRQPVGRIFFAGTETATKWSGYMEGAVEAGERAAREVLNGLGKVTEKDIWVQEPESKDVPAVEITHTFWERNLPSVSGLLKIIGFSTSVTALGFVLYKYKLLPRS
Procedure, shortened: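 Discontinuous fluorimetric assay with recombinant membrane-bound MAO-A and kynuramine at two-fold KM (KM = 30 μM). Test compound at 1 μM, from a 1 mM DMSO stock. Incubated 20 min at 37 °C, stopped with 2 N NaOH. 4-hydroxyquinoline read at ex 320 nm / em 405 nm. Percent inhibition against no-inhibitor control, mean ± SD of two independent experiments in duplicate.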

Cholinesterase [3] = biological target: T3, Cholinesterase (Equus caballus, UniProt P81908); experiment: Inhibition of Equine serum BuChE using S-butyrylthiocholine iodide as a substrate and measured for 125 sec by DTNB based Ellman's method
Acetylcholinesterase [4] = biological target: T4, Acetylcholinesterase (Electrophorus electricus, UniProt O42275); experiment: Inhibition of electric eel AChE using […] as a substrate and measured for 125 sec by DTNB based Ellman's method
Cholinesterase [5] = biological target: T3, Cholinesterase; experiment: Inhibition of Equine serum BuChE assessed as inhibitory constants for binding the free enzyme using S-butyrylthiocholine iodide as a substrate by Cornish-Bowden plot analysis
Procedure, shortened: (§1)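 Equine BuChE, Ellman method: 50 μM phosphate buffer pH 8.0, 0.975 mM DTNB, 1.25% DMSO, 25 °C, read at 405 nm over 125 s. Runs used 5 butyrylthiocholine levels (1/4 to 4 × KM) and 3–4 inhibitor levels giving roughly 30–80% inhibition. KM and Vmax came from nonlinear regression. Mode of inhibition and constants came from Cornish-Bowden plots.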

Cholinesterase [6] = biological target: T3, Cholinesterase; experiment: Inhibition of Equine serum BuChE assessed as inhibitory constants for binding the enzyme-substrate complex using S-butyrylthiocholine iodide as a substrate by Cornish-Bowden plot analysis; procedure, shortened: as §1
[7] = biological target: T1, Amine oxidase [flavin-containing] B; experiment: Inhibition of human MAO-B assessed as shielding effect on inhibitor […] at 0.016 mM incubated for 20 min by STD-NMR spectroscopy; details: 16 µM
Procedure, shortened: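 MAO-B incubated with the N-propargyl inhibitor and followed by 1H NMR, with spectra recorded every 5 min. The spectrum of inhibitor alone was compared with the inhibitor–enzyme mixture at 20 min, watching shifts of inhibitor protons, especially the propargyl proton. Ligand-only controls and blanks checked for direct saturation. Water suppression at 4.7 ppm.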

Acetylcholinesterase [8] = biological target: T4, Acetylcholinesterase; experiment: Inhibition of electric eel AChE using […] as a substrate and measured upto 180 sec by DTNB based Ellman's method
[9] = biological target: Cholinesterase (Equus caballus) (UniProt P81908); experiment: Inhibition of equine serum BuChE at 1.47 mM by STD-NMR spectroscopy
Procedure, shortened: (§2)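 STD-NMR with 5 μM equine BuChE in D2O; ligand stocks of 8.8 and 4.8 mM. Saturation times for buildup curves 0.25–5 s, total experiment time held at 6.5 s. Water suppression at 4.7 ppm, sweep width 20.03 ppm. Blanks checked for direct ligand saturation.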

[10] = biological target: Cholinesterase (Equus caballus) (UniProt P81908); experiment: Inhibition of equine serum BuChE at 0.8 mM by STD-NMR spectroscopy; procedure, shortened: as §2

T4 sequence (O42275 whole entry): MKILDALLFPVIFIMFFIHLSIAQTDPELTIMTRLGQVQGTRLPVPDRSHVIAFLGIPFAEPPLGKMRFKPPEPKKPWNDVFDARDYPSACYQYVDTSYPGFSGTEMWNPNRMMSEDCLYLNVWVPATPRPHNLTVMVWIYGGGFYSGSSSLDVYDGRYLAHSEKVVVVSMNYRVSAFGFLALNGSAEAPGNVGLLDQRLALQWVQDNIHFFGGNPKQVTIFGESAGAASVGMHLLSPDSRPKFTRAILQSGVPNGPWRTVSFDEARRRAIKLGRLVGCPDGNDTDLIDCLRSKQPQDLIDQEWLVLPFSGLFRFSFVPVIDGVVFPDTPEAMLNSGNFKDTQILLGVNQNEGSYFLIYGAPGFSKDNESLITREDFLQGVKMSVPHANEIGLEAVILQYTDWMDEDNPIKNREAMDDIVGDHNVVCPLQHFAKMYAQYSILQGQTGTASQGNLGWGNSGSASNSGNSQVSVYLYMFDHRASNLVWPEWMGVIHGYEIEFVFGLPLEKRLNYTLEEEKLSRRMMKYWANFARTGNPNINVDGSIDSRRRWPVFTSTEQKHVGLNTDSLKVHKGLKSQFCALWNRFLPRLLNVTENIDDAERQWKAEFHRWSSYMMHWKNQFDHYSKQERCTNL
T3 sequence (P81908 whole entry): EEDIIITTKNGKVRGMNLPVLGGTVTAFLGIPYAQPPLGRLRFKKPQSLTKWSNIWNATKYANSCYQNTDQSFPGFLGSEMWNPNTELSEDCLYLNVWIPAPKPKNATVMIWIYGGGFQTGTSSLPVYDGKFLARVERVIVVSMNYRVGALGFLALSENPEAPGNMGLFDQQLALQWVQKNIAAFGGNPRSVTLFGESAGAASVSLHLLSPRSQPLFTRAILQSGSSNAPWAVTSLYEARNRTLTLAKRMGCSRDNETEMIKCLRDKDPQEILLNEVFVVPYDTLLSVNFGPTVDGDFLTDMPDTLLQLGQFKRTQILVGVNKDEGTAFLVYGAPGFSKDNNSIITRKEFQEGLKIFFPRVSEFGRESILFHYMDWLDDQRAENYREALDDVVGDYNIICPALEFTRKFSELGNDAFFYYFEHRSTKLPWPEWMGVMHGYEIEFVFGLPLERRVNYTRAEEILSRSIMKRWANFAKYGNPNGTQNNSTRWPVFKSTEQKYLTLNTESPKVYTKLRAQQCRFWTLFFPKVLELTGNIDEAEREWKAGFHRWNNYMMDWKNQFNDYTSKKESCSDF
Cholinesterase (Equus caballus), sequence (P81908 whole entry): as above

Structure (SMILES)	inhibition at 1 µM [1]	inhibition at 1 µM [2]	IC50 (Cholinesterase [3])	IC50 (Acetylcholinesterase [4])	further results
CC1(C)COc2ccccc2C1N (configuration not stated)	3.7%	-3.8%	38 µM		
Cc1ccc2c(c1)C(O)C(C)(C)CO2 (configuration not stated)			> 100 µM	> 100 µM	
CC1(C)COc2cc3ccccc3cc2C1N (configuration not stated)	7.5%	13.3%	8.9 µM		Ki (Cholinesterase [5]): 18 µM; Ki (Cholinesterase [6]): 11 µM
CC1(C)COc2cc3ccccc3cc2C1=O	27.7%	16.4%	3.1 µM	> 100 µM	
COc1cccc2c1C(=O)C(C)(C)CO2	5.9%	12.1%	12 µM	> 100 µM	
CC1(C)COc2ccccc2C1=O	9.2%	9.7%	43 µM	> 100 µM	
COc1cccc2c1OCC(C)(C)C2=O			> 100 µM	> 100 µM	
CCOc1cc(C#N)cc2c1OCC(C)(C)C2=O	4.7%	20.5%	> 100 µM	> 100 µM	
C#CCN(C)CCCOc1ccc(Cl)cc1Cl [CLORGILINE]		99.8%			
C[C@H](NCc1ccc(OCc2cccc(F)c2)cc1)C(N)=O [SAFINAMIDE]		1.8%			
CC1(C)COc2c(OC(F)(F)F)cccc2C1=O			4.3 µM	> 100 µM	
CC1(C)COc2ncccc2C1=O			> 100 µM	> 100 µM	
CC1(C)COc2ccc(C#N)cc2C1O (configuration not stated)			18 µM	> 100 µM	
CC1(C)COc2ccc3ccccc3c2C1N (configuration not stated)	2.7%	12.5%	52 µM		
CCOc1cc(C#N)cc2c1OCC(C)(C)C2O (configuration not stated)			7.3 µM	> 100 µM	
CC1(C)COc2cc3ccccc3cc2C1O (configuration not stated)			50 µM	> 100 µM	
CC1(C)COc2ccc3ccccc3c2C1O (configuration not stated)			33 µM	> 100 µM	
CC1(C)COc2c(ccc3cccnc23)C1O (configuration not stated)			5 µM	> 100 µM	Ki (Cholinesterase [5]): 7.2 µM; Ki (Cholinesterase [6]): 13.7 µM
Cc1ccc2c(c1)C(N)C(C)(C)CO2 (configuration not stated)			67 µM		

Structure (SMILES)	inhibition at 1 µM [1]	inhibition at 1 µM [2]	IC50 (Cholinesterase [3])	IC50 (Acetylcholinesterase [4])	further results
C#CCNC1c2ccccc2OCC1(C)C (configuration not stated)	11.6%				inhibition (INH) [7]: Active
C#CCNC1c2cccc(OC)c2OCC1(C)C (configuration not stated)	13.8%	4.6%			
COc1cccc2c1C(O)C(C)(C)CO2 (configuration not stated)	5.3%	11.5%	> 100 µM	> 100 µM	
CC1(C)COc2cc(F)ccc2C1=O			> 100 µM	> 100 µM	
CC1(C)COc2cc(F)ccc2C1O (configuration not stated)			18 µM	> 100 µM	
O=C1CC(OCCCCCSC(=S)N2CCCCC2)Oc2ccccc21 (configuration not stated)					IC50 (Acetylcholinesterase [8]): 100 nM
CC1(C)COc2ccc(F)cc2C1O (configuration not stated)	8.3%	16.5%	> 100 µM	> 100 µM	
C#CCN(Cc1ccccc1)C1c2cccc(OC)c2OCC1(C)C (configuration not stated)	14.7%	4.3%			
CC1(C)COc2cc(F)c(F)cc2C1O (configuration not stated)			28 µM	> 100 µM	
C#CCN(Cc1ccccc1)C1c2ccccc2OCC1(C)C (configuration not stated)	2.9%	-10.6%			
CC1(C)COc2cc(F)c(F)cc2C1=O			> 100 µM	> 100 µM	
NC1CCOc2ccccc21 (configuration not stated)	4.8%	-0.7%			
CC1(C)COc2c(ccc3cccnc23)C1=O	4.8%	14.8%	6.4 µM	> 100 µM	
CC1(C)COc2ccccc2C1O (configuration not stated)	8%	24.3%	40 µM	> 100 µM	
C#CCNC1c2cc(C)ccc2OCC1(C)C (configuration not stated)	-6.8%	-9.4%			
CC1(C)COc2ccc(F)cc2C1=O			33 µM	> 100 µM	
CC1(C)COc2ccc3ccccc3c2C1=O	5.1%	23.2%	2.9 µM	> 100 µM	Ki (Cholinesterase [5]): 2 µM; Ki (Cholinesterase [6]): 6.7 µM; inhibition [9]: Active
COc1cccc2c1OCC(C)(C)C2N (configuration not stated)	4.3%	-0.7%	7.6 µM		Ki (Cholinesterase [5]): 9 µM; Ki (Cholinesterase [6]): 19.1 µM; inhibition [10]: Active
